Laboratory results as given in ChEMBL document CHEMBL3588846, “Aryl Pyrazoles as Potent Inhibitors of Arginine Methyltransferases: Identification of the First PRMT6 Tool Compound” (ACS Med Chem Lett, 2015).
The source made the active and inactive calls. The rule behind the calls is not given here.

Key:
[1] = biological target: T1, Protein arginine N-methyltransferase 6 (Homo sapiens, UniProt Q96LA8); test: Inhibition of FLAG and hexa-histidine tagged full-length human PRMT6 expressed in HEK293F cells pre-incubated for 30 mins before addition of a [3H]SAM and peptide mix; type: cell-based
[2] = biological target: Protein arginine N-methyltransferase 8 (Homo sapiens, UniProt Q9NR22); test: Inhibition of N-terminal GST tagged full-length human PRMT8 expressed in Escherichia coli (BL21(DE3) pre-incubated for 30 mins before addition of a [3H]SAM and peptide mix
[3] = biological target: T1, Protein arginine N-methyltransferase 6; test: Inhibition of his-tagged PRMT6 (unknown origin) expressed in human A375 cells assessed as reduction in H3R2 methylation at 0.01 to 20 uM incubated for 48 hrs by Western blot method; type: cell-based, A-375
[4] = biological target: T2, Protein arginine N-methyltransferase 1 (Homo sapiens, UniProt Q99873); test: Inhibition of N-terminal GST tagged full-length human PRMT1 expressed in high five insect cells pre-incubated for 30 mins before addition of a [3H]SAM and peptide mix
[5] = Volume of distribution at steady state in Sprague-Dawley rat at 1 mg/kg, iv administered as single dose by LC-MS/MS method; type: ADME, organism-based; conditions: in vivo, read-out: Vdss
[6] = AUC (0 to infinity) in Sprague-Dawley rat at 5 mg/kg, sc by LC-MS/MS method; type: ADME, organism-based; parameters: dose 5 mg/kg, route subcutaneous, time infinity; conditions: in vivo
[7] = AUC (0 to t) in Sprague-Dawley rat at 5 mg/kg, sc by LC-MS/MS method; type: ADME, organism-based; conditions: in vivo
[8] = Terminal half life in Sprague-Dawley rat at 1 mg/kg, iv administered as single dose by LC-MS/MS method; type: ADME, organism-based; conditions: in vivo, read-out: beta t1/2 (converted)
A-375 = test: Effect on PRMT6 expression in human A375 cells transfected with his-tagged PRMT6 at 0.01 to 20 uM incubated for 48 hrs by Western blot method; type: functional, cell-based
Method in brief: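 A375 cells were transfected with a PRMT6 expression construct, with empty vector as the control, and PRMT6 was overexpressed for 48 h. Compound exposure also lasted 48 h. PRMT6 protein levels were then checked in the treated cells.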

[9] = biological target: T2, Protein arginine N-methyltransferase 1; test: Inhibition of PRMT1 in human A375 cells assessed as effect on monomethyl R*GG motif methylation at 0.01 to 20 uM incubated for 48 hrs by Western blot method; type: cell-based, A-375
[10] = Oral bioavailability in rat; type: ADME, organism-based; conditions: in vivo
[11] = Terminal half life in Sprague-Dawley rat at 5 mg/kg, sc by LC-MS/MS method; type: ADME, organism-based; conditions: in vivo, read-out: beta t1/2 (converted)
[12] = Clearance in Sprague-Dawley rat at 1 mg/kg, iv administered as single dose by LC-MS/MS method; type: ADME, organism-based; conditions: in vivo
[13] = Unbound fraction in Sprague-Dawley rat plasma at 1 uM at 37 degC by equilibrium dialysis and LC-MS/MS method; type: ADME, cell-free
[14] = AUC (0 to infinity) in Sprague-Dawley rat at 1 mg/kg, iv administered as single dose by LC-MS/MS method; type: ADME, organism-based; parameters: dose 1 mg/kg, route intravenous, time infinity; conditions: in vivo
[15] = Permeability of the compound at 10 uM at pH 7.4 by LC-MS/MS based PAMPA method; type: physicochemical; conditions: read-out: permeability
[16] = Unbound fraction in human plasma at 1 uM at 37 degC by equilibrium dialysis and LC-MS/MS method; type: ADME, cell-free
Rattus norvegicus = test: Time above biochemical PRMT6 IC50 in Sprague-Dawley rat at 5 mg/kg, sc by LC-MS/MS method
[17] = Cmax in Sprague-Dawley rat at 5 mg/kg, sc by LC-MS/MS method; type: ADME, organism-based; parameters: dose 5 mg/kg, route subcutaneous; conditions: in vivo
[18] = AUC (0 to t) in Sprague-Dawley rat at 1 mg/kg, iv administered as single dose by LC-MS/MS method; type: ADME, organism-based; conditions: in vivo
[19] = Bioavailability in Sprague-Dawley rat at 5 mg/kg, sc by LC-MS/MS method; type: ADME, organism-based; conditions: in vivo
[20] = Tmax in Sprague-Dawley rat at 5 mg/kg, sc by LC-MS/MS method; type: ADME, organism-based; conditions: in vivo

T1 sequence (Q96LA8 whole entry): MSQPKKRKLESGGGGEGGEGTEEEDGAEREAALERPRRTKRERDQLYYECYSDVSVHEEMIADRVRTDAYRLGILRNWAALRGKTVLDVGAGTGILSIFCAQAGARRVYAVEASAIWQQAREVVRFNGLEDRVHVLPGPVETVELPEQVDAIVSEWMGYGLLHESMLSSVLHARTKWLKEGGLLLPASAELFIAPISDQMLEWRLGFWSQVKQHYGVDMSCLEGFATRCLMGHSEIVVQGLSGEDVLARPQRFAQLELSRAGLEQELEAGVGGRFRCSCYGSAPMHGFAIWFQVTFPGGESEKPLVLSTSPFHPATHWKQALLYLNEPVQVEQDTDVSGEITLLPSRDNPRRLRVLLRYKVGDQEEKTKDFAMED
Protein arginine N-methyltransferase 8, sequence (Q9NR22 whole entry): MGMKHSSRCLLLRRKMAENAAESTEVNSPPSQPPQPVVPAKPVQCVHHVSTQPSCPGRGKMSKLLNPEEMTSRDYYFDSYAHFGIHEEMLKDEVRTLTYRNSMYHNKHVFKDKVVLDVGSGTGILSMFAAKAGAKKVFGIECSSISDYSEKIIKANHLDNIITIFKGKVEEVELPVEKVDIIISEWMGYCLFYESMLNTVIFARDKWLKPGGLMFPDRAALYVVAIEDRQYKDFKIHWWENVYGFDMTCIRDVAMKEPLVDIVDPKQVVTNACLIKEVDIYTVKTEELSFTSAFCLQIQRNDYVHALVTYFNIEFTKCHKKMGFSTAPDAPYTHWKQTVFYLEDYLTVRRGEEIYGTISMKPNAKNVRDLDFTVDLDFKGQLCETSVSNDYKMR
T2 sequence (Q99873 whole entry): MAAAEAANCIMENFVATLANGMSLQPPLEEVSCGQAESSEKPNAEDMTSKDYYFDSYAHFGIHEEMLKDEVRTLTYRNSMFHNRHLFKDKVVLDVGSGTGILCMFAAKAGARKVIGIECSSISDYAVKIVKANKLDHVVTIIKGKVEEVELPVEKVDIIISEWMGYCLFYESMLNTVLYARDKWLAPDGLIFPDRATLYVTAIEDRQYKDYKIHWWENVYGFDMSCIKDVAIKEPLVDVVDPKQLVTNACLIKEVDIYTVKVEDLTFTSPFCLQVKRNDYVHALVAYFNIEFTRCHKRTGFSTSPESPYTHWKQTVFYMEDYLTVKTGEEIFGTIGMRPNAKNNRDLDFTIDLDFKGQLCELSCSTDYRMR

## CCOc1ccc(-c2[nH]ncc2CN(C)CCNC)cc1
[1]
  IC50: 25 nM

## CC(C)Oc1ccc(-c2[nH]ncc2CN(C)CCN)cc1Cl
[1]
  IC50: 8 nM

## CNCCN(C)Cc1n[nH]cc1-c1ccc(Oc2cccc(C(=O)N(C)C)c2)cc1
[1]
  IC50: 2 nM
[2]
  IC50: 347 nM

## CNCCN(C)Cc1c[nH]nc1-c1ccc(OC(C)C)cc1
[1]
  IC50: 11 nM

## CNCCN(C)Cc1n[nH]cc1-c1ccc(Oc2ccccc2C(=O)NC)cc1
[1]
  IC50: 5 nM
[2]
  IC50: 65 nM

## CNCCN(C)Cc1c[nH]nc1-c1cc(OC(CO)CC(C)C)cc(C(F)(F)F)c1 (stereo not drawn)
[3]
  IC50: > 20000 nM

## CNCCN(C)Cc1cn[nH]c1-c1ccc(OC(C)C)c(Cl)c1
[1]
  IC50: 10 nM

## CNCCN(C)Cc1c[nH]nc1-c1cc(OCCc2ccccc2)cc(C(F)(F)F)c1
[1]
  IC50: 327 nM
[2]
  IC50: 23 nM

## CC(C)Oc1c(Cl)cc(-c2c[nH]nc2CN(C)CCN)cc1C(F)(F)F
[1]
  IC50: 320 nM
[2]
  IC50: 70 nM

## CNCCN(C)Cc1cn[nH]c1-c1ccc(OC(CO)C(C)C)cc1 (stereo not drawn)
[4]
  IC50: 27 nM

## CNCCN(C)Cc1c[nH]nc1-c1cc(OCCC2CCCCC2)cc(C(F)(F)F)c1
[1]
  IC50: 461 nM
[2]
  IC50: 21 nM

## CNCCN(C)Cc1c[nH]nc1-c1ccc(Oc2cccc(C(=O)N(C)C)c2)cc1
[1]
  IC50: 3 nM
[2]
  IC50: 179 nM

## CN(CCN)Cc1c[nH]nc1-c1ccc(OCCCN2CCOCC2)cc1
[1]
  IC50: 13 nM

## CNCCN(C)Cc1c[nH]nc1-c1ccc(O[C@H]2C[C@H](OCCC3CCOCC3)C2)cc1
[5]
  Vd: 11.1 L/kg
[6]
  AUC(0-inf): 2780 ng·h/mL
[7]
  AUC(0-t): 2460 ng·h/mL
[8]
  half-life: 8.54 h
A-375
  Activity: inactive
[9]
  IC50: 7100 nM
[3]
  IC50: 637 nM
[10]
  bioavailability: < 5%
[11]
  half-life: 9.19 h
[12]
  clearance: 19.7 mL/min/kg
[13]
  fraction unbound at 1 µM: 0.51
[14]
  AUC(0-inf): 846 ng·h/mL
[15]
  Papp at 10 µM: 0.1 ×10⁻⁶ cm/s
[16]
  fraction unbound at 1 µM: 0.52
Rattus norvegicus
  Time: > 12 h
[17]
  Cmax: 844 ng/mL
[18]
  AUC(0-t): 745 ng·h/mL
[19]
  bioavailability: 65.6%
[20]
  Tmax: 0.444 h
